Assay results taken from ChEMBL document CHEMBL1156237, “Antiviral activity of benzimidazole derivatives. II. Antiviral activity of 2-phenylbenzimidazole derivatives” (Bioorg Med Chem, 2010).
pEC50: −log10 of the molar value. Active and inactive are the calls of the source. Unless noted, no cut-off for these calls is given here.

system: Bovine viral diarrhea virus 1; assay: Antiviral activity against Bovine viral diarrhea virus NADL infected in MDBK cells assessed as protection from virus-induced cytopathogenicity after 3 to 4 days by MTT method; type: functional, organism-based, Bovine viral diarrhea virus 1-NADL; details: Bovine viral diarrhea virus isolates and strains, MDBK
Procedure, shortened: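 Cytopathogenicity protection assay. MDBK cells at 3 × 10^4/well, grown overnight to confluence. Infected with BVDV NADL at m.o.i. 0.01 in MEM-E with 0.5% inactivated FBS, 1 mM Na pyruvate and 1% kanamycin. Serial compound dilutions added after 1 h. After 3–4 days at 37 °C, viability read by MTT; EC50 is the concentration giving 50% protection.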

SMILES | pEC50
Cn1c(-c2ccc(NC(=O)CN3CCCCC3)cc2)nc2cc(C(F)(F)F)ccc21 | 5.22
O=C(CN1CCN(c2ccccc2)CC1)Nc1ccc(-c2nc3cc(C(F)(F)F)ccc3n2C23CC4CC(CC(C4)C2)C3)cc1 | < 4.00
Nc1ccc(-c2nc3cc(C(F)(F)F)ccc3n2C2CCCCC2)cc1 | < 4.00
COc1ccc(-c2nc3cc(C(C)=O)ccc3[nH]2)c(OC)c1OC | < 4.00

system: Mammalian orthoreovirus 1; assay: Antiviral activity against Reovirus 1 3651 infected in BHK21 cells assessed as protection from virus-induced cytopathogenicity after 3 to 4 days by MTT method; type: functional, organism-based; details: BHK-21

SMILES | Activity
Cn1c(-c2ccc(NC(=O)CN3CCCCC3)cc2)nc2cc(C(F)(F)F)ccc21 | inactive
O=C(CN1CCN(c2ccccc2)CC1)Nc1ccc(-c2nc3cc(C(F)(F)F)ccc3n2C23CC4CC(CC(C4)C2)C3)cc1 | inactive
Nc1ccc(-c2nc3cc(C(F)(F)F)ccc3n2C2CCCCC2)cc1 | inactive

system: not listed separately; assay: Cytotoxicity against african green monkey Vero cells; type: cell-based; details: chlorocebus sabaeus
Procedure, shortened: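 Vero 76 monolayers exposed to serial compound dilutions, run in parallel on the same 24-well plates as the plaque-reduction assays. CC50 is the concentration reducing viability of mock-infected cells by 50%.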

SMILES | CC50 [µM]
Cn1c(-c2ccc(NC(=O)CN3CCCCC3)cc2)nc2cc(C(F)(F)F)ccc21 | > 100
O=C(CN1CCN(c2ccccc2)CC1)Nc1ccc(-c2nc3cc(C(F)(F)F)ccc3n2C23CC4CC(CC(C4)C2)C3)cc1 | > 100
Nc1ccc(-c2nc3cc(C(F)(F)F)ccc3n2C2CCCCC2)cc1 | > 100
COc1ccc(-c2nc3cc(C(C)=O)ccc3[nH]2)c(OC)c1OC | > 100

system: not listed separately; assay: Cytotoxicity against human MT4 cells after 96 hrs by MTT assay; type: cell-based; details: MT4 cells
Procedure, shortened: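 Exponentially growing MT-4 cells at 1 × 10^5 cells/mL in RPMI-1640 with 10% FCS, exposed to serial compound dilutions at 37 °C, 5% CO2. Viability by MTT after 96 h; CC50 is the concentration reducing viability of mock-infected cells by 50%.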

SMILES | CC50 at 96 h [µM]
Cn1c(-c2ccc(NC(=O)CN3CCCCC3)cc2)nc2cc(C(F)(F)F)ccc21 | 9
O=C(CN1CCN(c2ccccc2)CC1)Nc1ccc(-c2nc3cc(C(F)(F)F)ccc3n2C23CC4CC(CC(C4)C2)C3)cc1 | > 100
Nc1ccc(-c2nc3cc(C(F)(F)F)ccc3n2C2CCCCC2)cc1 | 44
COc1ccc(-c2nc3cc(C(C)=O)ccc3[nH]2)c(OC)c1OC | > 100

system: Human alphaherpesvirus 1; assay: Antiviral activity against HSV1 KOS infected in african green monkey Vero cells after 3 days by plaque reduction assay; type: functional, organism-based; details: Human alphaherpesvirus 1, KOS, 72 h
Procedure, shortened: (§1)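 Plaque reduction assay. Vero 76 cells at 2 × 10^5/well, grown overnight to confluence in D-MEM with 10% FBS. Infected 2 h with 50–100 PFU/well, unadsorbed virus removed. Overlay of D-MEM with 1% inactivated FBS and 0.75% methylcellulose, with or without serial compound dilutions. Incubated at 37 °C for 3 days (HSV-1 KOS, CVB-2 Ohio-1) or 5 days (RSV A2). Fixed and stained with crystal violet in 50% ethanol; plaques counted; EC50 by linear regression.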

SMILES | pEC50
Cn1c(-c2ccc(NC(=O)CN3CCCCC3)cc2)nc2cc(C(F)(F)F)ccc21 | < 4.00
O=C(CN1CCN(c2ccccc2)CC1)Nc1ccc(-c2nc3cc(C(F)(F)F)ccc3n2C23CC4CC(CC(C4)C2)C3)cc1 | < 4.00
Nc1ccc(-c2nc3cc(C(F)(F)F)ccc3n2C2CCCCC2)cc1 | < 4.00
COc1ccc(-c2nc3cc(C(C)=O)ccc3[nH]2)c(OC)c1OC | 4.40

system: Yellow fever virus; assay: Antiviral activity against Yellow fever virus 17D infected in BHK cells assessed as protection from virus-induced cytopathogenicity after 3 to 4 days by MTT method; type: functional, organism-based; details: not given

SMILES | pEC50
Cn1c(-c2ccc(NC(=O)CN3CCCCC3)cc2)nc2cc(C(F)(F)F)ccc21 | < 4.00
O=C(CN1CCN(c2ccccc2)CC1)Nc1ccc(-c2nc3cc(C(F)(F)F)ccc3n2C23CC4CC(CC(C4)C2)C3)cc1 | < 4.00
Nc1ccc(-c2nc3cc(C(F)(F)F)ccc3n2C2CCCCC2)cc1 | < 4.00
COc1ccc(-c2nc3cc(C(C)=O)ccc3[nH]2)c(OC)c1OC | < 4.00

system: Vaccinia virus; assay: Antiviral activity against Vaccinia virus Elstree-Lister infected in african green monkey Vero cells after 3 days by plaque reduction assay; type: functional, organism-based; details: Orthopoxvirus vaccinia

SMILES | Activity
Cn1c(-c2ccc(NC(=O)CN3CCCCC3)cc2)nc2cc(C(F)(F)F)ccc21 | inactive
O=C(CN1CCN(c2ccccc2)CC1)Nc1ccc(-c2nc3cc(C(F)(F)F)ccc3n2C23CC4CC(CC(C4)C2)C3)cc1 | inactive
Nc1ccc(-c2nc3cc(C(F)(F)F)ccc3n2C2CCCCC2)cc1 | inactive

same assay, conditions: Orthopoxvirus vaccinia, 72 h

SMILES | pEC50
COc1ccc(-c2nc3cc(C(C)=O)ccc3[nH]2)c(OC)c1OC | < 4.00

system: Respiratory syncytial virus; assay: Antiviral activity against RSV A2 infected in african green monkey Vero cells after 5 days by plaque reduction assay; type: functional, organism-based; details: not given; procedure, shortened: as §1

SMILES | Activity
Cn1c(-c2ccc(NC(=O)CN3CCCCC3)cc2)nc2cc(C(F)(F)F)ccc21 | inactive
O=C(CN1CCN(c2ccccc2)CC1)Nc1ccc(-c2nc3cc(C(F)(F)F)ccc3n2C23CC4CC(CC(C4)C2)C3)cc1 | inactive
Nc1ccc(-c2nc3cc(C(F)(F)F)ccc3n2C2CCCCC2)cc1 | inactive

same assay, conditions: human respiratory syncytial virus, A2, Vero, 120 h

SMILES | pEC50
COc1ccc(-c2nc3cc(C(C)=O)ccc3[nH]2)c(OC)c1OC | < 4.00

system: Vesicular stomatitis virus; assay: Antiviral activity against VSV Indiana lab infected in african green monkey Vero cells after 2 days by plaque reduction assay; type: functional, organism-based; details: not given

SMILES | Activity
Cn1c(-c2ccc(NC(=O)CN3CCCCC3)cc2)nc2cc(C(F)(F)F)ccc21 | inactive
O=C(CN1CCN(c2ccccc2)CC1)Nc1ccc(-c2nc3cc(C(F)(F)F)ccc3n2C23CC4CC(CC(C4)C2)C3)cc1 | inactive
Nc1ccc(-c2nc3cc(C(F)(F)F)ccc3n2C2CCCCC2)cc1 | inactive
COc1ccc(-c2nc3cc(C(C)=O)ccc3[nH]2)c(OC)c1OC | inactive

system: Poliovirus 1; assay: Antiviral activity against Polio virus type1 Sabin strain Chat infected in african green monkey Vero cells after 2 days by plaque reduction assay; type: functional, organism-based, Human poliovirus 1 strain Sabin; details: Enterovirus C, 48 h

SMILES | pEC50
Cn1c(-c2ccc(NC(=O)CN3CCCCC3)cc2)nc2cc(C(F)(F)F)ccc21 | < 4.00
O=C(CN1CCN(c2ccccc2)CC1)Nc1ccc(-c2nc3cc(C(F)(F)F)ccc3n2C23CC4CC(CC(C4)C2)C3)cc1 | < 4.00
Nc1ccc(-c2nc3cc(C(F)(F)F)ccc3n2C2CCCCC2)cc1 | < 4.00
COc1ccc(-c2nc3cc(C(C)=O)ccc3[nH]2)c(OC)c1OC | < 4.00

system: Coxsackievirus B2; assay: Antiviral activity against Human coxsackievirus B2 Ohio-1 infected in african green monkey Vero cells after 3 days by plaque reduction assay; type: functional, organism-based, Coxsackievirus B2 (strain Ohio-1); details: Enterovirus B, Vero, 72 h; procedure, shortened: as §1

SMILES | pEC50
Cn1c(-c2ccc(NC(=O)CN3CCCCC3)cc2)nc2cc(C(F)(F)F)ccc21 | 4.49
O=C(CN1CCN(c2ccccc2)CC1)Nc1ccc(-c2nc3cc(C(F)(F)F)ccc3n2C23CC4CC(CC(C4)C2)C3)cc1 | 4.57
Nc1ccc(-c2nc3cc(C(F)(F)F)ccc3n2C2CCCCC2)cc1 | < 4.00
COc1ccc(-c2nc3cc(C(C)=O)ccc3[nH]2)c(OC)c1OC | < 4.00

system: not listed separately; assay: Cytotoxicity against MDBK cells after 48 to 96 hrs by MTT assay; type: cell-based, Bos taurus; details: cattle, MDBK cells
Procedure, shortened: (§2)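 Cell seeding: MDBK at 6 × 10^5 cells/mL in MEM-E with 10% horse serum and 1 mM Na pyruvate; BHK at 1 × 10^6 cells/mL in MEM-E with 10% FBS. Serial compound dilutions, 37 °C, 5% CO2. Viability of mock-infected cells by MTT after 48–96 h; CC50 is the concentration reducing viability by 50%.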

SMILES | CC50 [µM]
Cn1c(-c2ccc(NC(=O)CN3CCCCC3)cc2)nc2cc(C(F)(F)F)ccc21 | 100
O=C(CN1CCN(c2ccccc2)CC1)Nc1ccc(-c2nc3cc(C(F)(F)F)ccc3n2C23CC4CC(CC(C4)C2)C3)cc1 | > 100
Nc1ccc(-c2nc3cc(C(F)(F)F)ccc3n2C2CCCCC2)cc1 | > 100
COc1ccc(-c2nc3cc(C(C)=O)ccc3[nH]2)c(OC)c1OC | > 100

system: not listed separately; assay: Cytotoxicity against BHK cells after 48 to 96 hrs by MTT assay; type: cell-based, Mesocricetus auratus; details: hamster; procedure, shortened: as §2

SMILES | CC50 [µM]
Cn1c(-c2ccc(NC(=O)CN3CCCCC3)cc2)nc2cc(C(F)(F)F)ccc21 | > 100
O=C(CN1CCN(c2ccccc2)CC1)Nc1ccc(-c2nc3cc(C(F)(F)F)ccc3n2C23CC4CC(CC(C4)C2)C3)cc1 | > 100
Nc1ccc(-c2nc3cc(C(F)(F)F)ccc3n2C2CCCCC2)cc1 | > 100
COc1ccc(-c2nc3cc(C(C)=O)ccc3[nH]2)c(OC)c1OC | > 100

system: Human immunodeficiency virus 1; assay: Antiviral activity against HIV1 3B infected in human MT4 cells assessed as protection from virus-induced cytopathogenicity after 4 days by MTT method; type: functional, organism-based; details: not given
Procedure, shortened: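 MT-4 cells, 1 × 10^4/well in RPMI with or without serial compound dilutions, infected with HIV-1 IIIB, 100 CCID50 (m.o.i. 0.01). Protection from virus-induced cytopathogenicity read by MTT.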

SMILES | Activity
Cn1c(-c2ccc(NC(=O)CN3CCCCC3)cc2)nc2cc(C(F)(F)F)ccc21 | inactive
O=C(CN1CCN(c2ccccc2)CC1)Nc1ccc(-c2nc3cc(C(F)(F)F)ccc3n2C23CC4CC(CC(C4)C2)C3)cc1 | inactive
Nc1ccc(-c2nc3cc(C(F)(F)F)ccc3n2C2CCCCC2)cc1 | inactive
COc1ccc(-c2nc3cc(C(C)=O)ccc3[nH]2)c(OC)c1OC | inactive
